High-throughput results deposited in PubChem by several laboratories.
Shown are actives, neighbours in structure and some others; about 3.3% of the full set was active somewhere.
m5-HT2A agonist – mouse HTR2A agonism via beta-arrestin recruitment. P35363. CHO-K1 mHTR2A beta-arrestin complementation, luminescence; percent of 30 µM serotonin response. activation, % at 7.6 µM. 360,000 compounds, 0.66% hits. AID 624169;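 active = activation above a run cutoff, the mean activation of all tested compounds plus 3 SD, cut at about 14% in these data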;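 note: 0% = plate median of compound wells and 100% = 30 µM serotonin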
Target sequence (P35363 whole entry, looked up): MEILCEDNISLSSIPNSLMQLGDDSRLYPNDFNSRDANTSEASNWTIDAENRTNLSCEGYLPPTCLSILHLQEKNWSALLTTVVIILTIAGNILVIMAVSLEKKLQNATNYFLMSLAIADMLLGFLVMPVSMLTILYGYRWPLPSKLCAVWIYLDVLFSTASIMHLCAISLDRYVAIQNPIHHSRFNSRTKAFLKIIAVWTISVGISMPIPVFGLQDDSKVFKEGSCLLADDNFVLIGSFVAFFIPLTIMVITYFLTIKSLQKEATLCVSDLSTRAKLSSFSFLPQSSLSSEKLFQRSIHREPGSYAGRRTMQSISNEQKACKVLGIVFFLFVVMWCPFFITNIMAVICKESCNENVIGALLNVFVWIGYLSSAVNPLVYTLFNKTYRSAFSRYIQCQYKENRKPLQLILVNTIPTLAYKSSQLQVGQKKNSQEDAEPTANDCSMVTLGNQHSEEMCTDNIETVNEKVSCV
PfM18AAP inh-1 – PfM18AAP enzyme inhibition; 290,000 compounds, 1.2% hits; recombinant PfM18AAP, H-Glu-NHMec fluorogenic cleavage; AID 1822; inhibition, % at 7.35 µM;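 active = inhibition above the campaign mean inhibition over all tested compounds plus 3 SD, cut at about 28% in these data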;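 note: 0% = plate median of test compound wells and 100% = 2 mM ZnCl2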
NRP1-CendR mod – alters CendR peptide binding to human NRP-1 | inhibition, % at 25 µM | O14786 | FAM-RPARPAR peptide binding to NRP-1, fluorescence polarization | 360,000 compounds, 0.85% hits;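 active = inhibition or corrected inhibition above about 18%, plus a signal ratio from 0.5 to 1.5, limit read from the data, passing the limit was not always enough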
Arrestin-AP2 inh – blocks beta-arrestin peptide binding to AP2 adaptin. FITC-arrestin peptide / GST-AP2 beads, flow cytometry; AP2 beta2 appendage carries R879A mutation. inhibition, % at 10 µM. 340,000 compounds, 0.31% hits. AID 504490;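 active = inhibition above a set limit, near 3 SD of compounds lacking own fluorescence, cut at about 54% in these data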;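 note: plate controls were DMSO wells for no effect and 5 µM unlabelled arrestin peptide for full effect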
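System: GST-AP2 R879A glutathione beads; medium: PBS, Tween 20 0.05%, BSA 0.1%; reagent: fluorescein-tagged arrestin peptide at 50 nM final; schedule: pre-incubation 12 min, peptide binding 1 h, room temperature; detection: flow cytometry, FL1 (488/535 nm); read-out: inhibition as reduced fluorescein signal on beads, percent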
sPLA2-III inh – Blocks human group III sPLA2 activity; Q9NZ20; QFRET BODIPY PC-A2 liposome hydrolysis, fluorescence; inhibition, % at 12.2 µM; 370,000 compounds, 0.56% hits;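 active = inhibition above mean plus 3 SD of compounds lying within the high and low control bounds, cut at about 19% in these data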;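 note: 0% = median of test compound wells and 100% = no enzyme DMSO wells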
Hep lipid drop – modulators of hepatic lipid droplet formation. AML12 mouse hepatocytes, oleate lipid droplets, BODIPY imaging. inhibition, % at 6.5 µM. 240,000 compounds, 0.4% hits. AID 1656;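 active = lipid droplet intensity inhibited by at least 50%, with more than 500 cells counted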
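Material – AML12 mouse liver cells · Also added – oleate loading, 100 µM · Compound dosing – 6.5 µM single-point dosing · Times – overnight treatment with compound plus oleate · Measured by – fluorescence imaging, 20x objective, two fields per well · Read-out – percent inhibition of filter-corrected integrated lipid droplet intensity per well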
PfM18AAP inh-2 – confirmation of Plasmodium falciparum M18 aspartyl aminopeptidase inhibitors | shares compounds with PfM18AAP inh-1 | inhibition, % at 7.35 µM | recombinant PfM18AAP, H-Glu-NHMec fluorogenic cleavage | 2,400 compounds, 28% hits | AID 2170;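 active = mean inhibition over replicate wells above the hit cutoff set for the earlier primary screen, cut at about 29% in these data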;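 note: 0% = median of test compound wells and 100% = 2 mM ZnCl2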
CTSL1 counter – Cathepsin L (human) inhibition, confirmation. purified cathepsin L1, Z-Leu-Arg-MCA fluorescence. inhibition, % at 5.96 µM. 2,400 tested, under 10 active. AID 2178. shares compounds with PfM18AAP inh-1;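 active = average inhibition across replicates above the hit cutoff set in the earlier primary screen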;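 note: 0% = median of test compound wells and 100% = Z-Phe-Ala-diazomethylketone 1 µM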
* hit, by the source's call; · = not tested or not shown.

SMILES	m5-HT2A agonist	PfM18AAP inh-1	NRP1-CendR mod	Arrestin-AP2 inh	sPLA2-III inh	Hep lipid drop	PfM18AAP inh-2	CTSL1 counter
C/C(=N\Nc1ccc(C(=O)O)cc1)c1ccc(Br)cc1	3	32*	-2	-9	-15	-6	-22	5
C/C(=N\Nc1ccc(C(=O)O)cc1)c1ccc(S(=O)(=O)NCc2ccco2)cc1	-2	36*	4	-8	-2	-6	1	2
Cc1c(O)cc2n(c1=O)-c1ccccc1C2(C)C	0	15	-5	2	1	0	·	·
Cc1ccc(-c2cc(C(=O)NN=Cc3cccc4ccccc34)[nH]n2)cc1C	·	·	·	·	-1	·	·	·
CC(=O)Sc1nc(-c2ccccc2)[nH]c1S(=O)(=O)c1ccc(C)cc1	·	55*	·	·	·	0	5	-5
O=C(NN=C1CCC(=NNC(=O)c2ccccn2)CC1)c1ccccn1	0	32*	5	-20	-2	8	-17	-1
COCCNC(=O)C1(C)CCCN(Cc2noc(-c3ccccc3OC)n2)C1 (stereo not given)	7	·	-11	·	5	·	·	·
CCOC(=O)N1CCN(CC(=O)c2ccc(O)c(C)c2O)CC1	0	2	10	-9	0	1	·	·
CCN(CC)c1ccc(C=Nc2cc(C)ccc2C)c(O)c1	-3	5	-6	44	-2	·	·	·
CCOC(=O)CCCNC(=O)CSc1nnc(-c2ccccc2)c(-c2ccccc2)n1	10	5	4	-4	-5	-4	·	·
COc1ccccc1/C=C/C(=O)OC(C)CN1CCOCC1 (stereo not given)	-9	51*	-7	-6	3	·	-39	4
O=c1cc(-c2ccc(O)c(O)c2)oc2cc(O)c(C3OC(CO)C(O)C(O)C3O)c(O)c12 (stereo not given)	-3	68*	-60	7	-5	-6	34*	2
COC(=O)CN(c1cc(Cl)ccc1OC)S(=O)(=O)c1ccc(C)cc1	-8	-2	0	-9	-5	0	·	·
CC[n+]1c(C)sc2cc(C)ccc21	-3	47*	-1	-4	0	2	-34	1
Cc1ccccc1C(=O)NNC(=S)NC(=O)c1ccc(Cl)cc1Cl	0	-5	-10	-11	17	-3	·	·
O=[N+]([O-])c1ccc(C=Nc2ccccc2)cc1	2	·	-5	·	3	·	·	·
CCOc1ccc(/C=N/NC(=O)C2CC2)cc1OC	-3	2	8	4	2	5	·	·
CSC1=NS(=O)(=O)c2c(C)nn(C)c2S1	-2	57*	-8	-38	14	-8	-14	-6
CCOC(=O)NC1(NC(C)C)Oc2ccccc2O1	-2	80*	4	3	0	-8	-2	-5
O=C(CNC(=O)c1ccc(Br)cc1)NCC(=O)OCC(=O)c1ccc([N+](=O)[O-])cc1	-2	38*	4	6	1	5	-15	-4
Oc1c(Br)cccc1/C=N/c1ncn[nH]1	2	63*	-9	-10	11	2	55*	-1
CC(C)(C)C1CCC(=NNc2ncc(C(F)(F)F)cc2Cl)CC1 (stereo not given)	-4	33*	-4	-8	8	7	3	4
CN1C(=O)[C@H]2[C@@H](c3ccccc3)N[C@]3(CCCN(Cc4ccc(F)cc4)C3=O)[C@H]2C1=O	0	·	5	·	3	·	·	·
CNC(=S)NNC(=O)c1ccc2c(c1)OCO2	-2	35*	10	-9	3	1	22	-1
COc1ccc(S[C@]2(C(=O)N3CCCC3)CC(=O)N(C(=O)Nc3ccc(C)c(Cl)c3)[C@@H]2c2ccc(OC)cc2)cc1	·	·	·	·	7	·	·	·
SMILES	m5-HT2A agonist	PfM18AAP inh-1	NRP1-CendR mod	Arrestin-AP2 inh	sPLA2-III inh	Hep lipid drop	PfM18AAP inh-2	CTSL1 counter
COc1ccc(C(C)=O)cc1CSc1nc2ccccc2c(=O)n1-c1ccccc1C	-1	43*	-7	2	-3	0	-62	2
Cc1c(O)ccc2c(CN3CCN(Cc4ccccc4)CC3)cc(=O)oc12	-10	-1	-2	9	-20	18	·	·
COc1ccc(C(=O)c2[nH]c(N)c(C(=O)NCCc3c[nH]c4ccccc34)c2-c2ccc(C(F)(F)F)cc2)cc1	-5	·	6	·	-32	·	·	·
O=c1c2ccccc2cnn1Cc1n[nH]c(=S)n1-c1ccc(F)cc1	4	36*	-4	17	14	9	-1	2
COc1ccc(N2CCN(CC(=O)c3ccc(O)cc3O)CC2)cc1	-1	37*	3	-5	4	7	-6	-2
Cc1[nH]n(-c2ccccc2)c(=O)c1N=Nc1c(Cl)cccc1Cl	1	-2	-5	32	·	1	·	·
N#CC[C@H](Cc1ccccc1)N1CCN(CCc2ccccc2)CCC1=O	-11	33*	2	-1	0	·	-54	3
CCNc1nc(NCC)nc(Nn2cnnc2)n1	-2	32*	-9	-7	6	·	26	3
O=[N+]([O-])c1cc2c(cc1/C=N/NS(=O)(=O)c1ccc(Br)cc1)OCO2	2	50*	3	11	13	2	13	-2
OC(c1ccccc1)(c1ccccc1)C1CCN(CCCOc2ccc(C(F)(F)F)cc2)CC1	·	·	·	·	-16	·	·	·
O=c1nc(N/N=C/C=C/c2ccccc2)cn[nH]1	-4	41*	-8	1	-6	·	-1	4
O=C(Nc1ccccc1Cl)c1cc(C2CCCCN2C(=O)CCCc2ccccc2)on1 (stereo not given)	1	·	3	·	-16	·	·	·
COCCNC(=O)C1(C)CCCN(C(=O)c2cc(OC)c(OC)c(OC)c2)C1 (stereo not given)	2	·	-2	·	-2	·	·	·
COc1cc(N=c2ssnc2Cl)cc(OC)c1OC	4	39*	-8	26	12	·	-53	3
CCOC(=O)c1c(NC(=O)C2CCCO2)sc(C(=O)OC(C)(C)C)c1C (stereo not given)	1	35*	0	8	7	-3	7	4
CC1=C(C(=O)Nc2ccccc2C(=O)N2CCN(c3ccccc3)CC2)SCCO1	0	·	-6	·	7	·	·	·
COc1cc([N+](=O)[O-])ccc1-c1ccc(/C=N\n2cnnc2)o1	-3	44*	-44	14	2	11	-9	2
COc1cccc(NC(=O)COC(=O)c2ccc3c(c2)OCCO3)c1	1	·	2	·	-5	·	·	·
